Experimental data published in article PMC4392893 (Cancer chemotherapy and pharmacology, 2014).
Like-named read-outs stand apart in the source and are kept apart here. Blank lines part the entries; values can stand above or below the molecule they belong to.

What was measured:
NF-kB pathway = details: mouse RAW264.7 macrophages; cited from earlier work
IKKβ = details: cited from earlier work
[1] = athymic nude mice, cited from earlier work
[2] = system: SCC Tu212 xenograft tumors; details: cited from earlier work
osteoclastogenesis = details: in vitro; cited from earlier work
[3] = EF-24 stability in human plasma; assay type: in vitro ADME; details: for half-life at 31.25 nM / half-life at 1000 nM: human, plasma, Half-life in plasma
Outline: (§1)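 Test compound at 31.25 or 1000 nM was held in plasma at 4°C and 37°C for 24 h. Plasmas: mouse and rat from heparin-CPD blood, dog heparinised, human from healthy volunteers. Aliquots at 5, 15 and 30 min and 1, 2, 4, 6 and 24 h went into silanized tubes, were frozen at −20°C, then protein-precipitated with methanol. Samples were quantified by LC/MS/MS (m/z 312→149) against an internal standard. Half-lives were derived from loss over time.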

[4] = EF-24 stability in mouse plasma; assay type: in vitro ADME; details: for Half-life in plasma: mouse plasma, 4°
Outline: as §1

[5] = EF-24 stability in rat plasma; assay type: in vitro ADME; details: for Half-life in plasma: 4°
Outline: as §1

[6] = EF-24 stability in dog plasma; assay type: in vitro ADME; details: for Half-life in plasma: dog plasma, 4°
Outline: as §1

[7] = Partition ratio and stability in fresh mouse whole blood; assay type: in vitro ADME; details: 24-hour incubation in whole blood at 37°C
Outline: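 Fresh mouse whole blood (heparin in citrate-phosphate-dextrose) was spiked in silanized amber vials and kept on ice or at 37°C for 24 h. On ice, aliquots were taken at 0, 5, 15, 30, 60, 120 and 240 min. Red cells were pelleted at 10,000 rpm for 3 min, and plasma was frozen at −20°C before LC/MS/MS. For partitioning, equal amounts (3.9–2000 nM) went into plasma and whole blood.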

human serum albumin = human serum albumin (Homo sapiens, UniProt P02768); assay: Binding to human serum albumin by ultracentrifugation; details: human serum albumin 40 mg/ml in phosphate buffered saline, pH 7.4
Sequence of human serum albumin (P02768 25-609): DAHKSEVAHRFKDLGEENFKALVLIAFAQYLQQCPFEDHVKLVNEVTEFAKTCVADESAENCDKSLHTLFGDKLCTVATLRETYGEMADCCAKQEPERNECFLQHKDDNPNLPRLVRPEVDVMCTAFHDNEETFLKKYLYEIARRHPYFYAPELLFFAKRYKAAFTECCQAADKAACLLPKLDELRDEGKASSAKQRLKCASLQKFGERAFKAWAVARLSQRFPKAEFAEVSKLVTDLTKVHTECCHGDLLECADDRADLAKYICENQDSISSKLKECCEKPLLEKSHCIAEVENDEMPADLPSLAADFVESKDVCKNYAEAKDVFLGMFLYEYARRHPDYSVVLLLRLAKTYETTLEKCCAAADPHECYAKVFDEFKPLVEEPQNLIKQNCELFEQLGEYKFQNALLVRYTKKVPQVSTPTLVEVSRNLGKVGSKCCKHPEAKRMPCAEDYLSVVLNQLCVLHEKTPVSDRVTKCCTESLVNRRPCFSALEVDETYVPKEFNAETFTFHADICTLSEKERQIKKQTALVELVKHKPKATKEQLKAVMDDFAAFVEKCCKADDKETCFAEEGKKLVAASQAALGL
Outline: (§2)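 Ultracentrifugation binding assay. Matrices were thawed mouse, rat, dog or human plasma, human serum albumin (40 mg/ml in PBS, pH 7.4) or α1-acid glycoprotein (1 mg/ml). Samples were incubated 30 min at 37°C, then spun at 90,000 rpm for 3 h at 4°C. Drug was measured by LC/MS/MS before and after spinning, with upper supernatant taken as unbound. Supernatant protein-free status was confirmed by DC protein assay. Binding was calculated from percent recovered.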

[8] = system: human α1-acid glycoprotein; assay: Binding to α1-acid glycoprotein by ultracentrifugation; details: α1-acid glycoprotein 1 mg/ml
Outline: as §2

[9] = Pharmacokinetics in male CD2F1 mice; assay type: in vivo, mouse; details: for Bioavailability: by comparison of AUC values
Outline: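 Male CD2F1 mice (19–26 g) received 10 mg/kg in D5W:DMSO (9:1) by tail-vein i.v., i.p. or oral gavage. Cardiac-puncture blood was drawn under methoxyflurane, two mice per time point, at 3–240 min (i.v.) or 3–480 min (i.p., oral). Plasma was analysed by LC/MS/MS. Half-life came from compartmental and AUC/CL from noncompartmental analysis of mean concentrations, bioavailability from AUC ratios. Urine was pooled over 24 h after 25 or 32 mg/kg i.v.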

[10] = NADPH-dependent metabolism in mouse liver microsomes; assay type: in vitro ADME; details: 10 μM, 15-minute incubation
Outline: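 Liver microsomes came from male CD2F1 mice, untreated or given phenobarbital (80 mg/kg) or 3-methylcholanthrene (20 mg/kg) i.p. for 3 days. Microsomes were isolated on day 4 by differential centrifugation. Test compound at 10 µM was incubated at 37°C with 0.2–1 mg/ml protein, 1.0 mM NADPH, 5 mM MgCl2 and 100 mM potassium phosphate, pH 7.4, for 15 min. Controls lacked NADPH. Reactions were stopped with ice-cold methanol, and remaining drug was measured by LC/MS/MS.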

[11] = NADPH-dependent metabolism in human liver microsomes; assay type: in vitro ADME; details: 10 μM, 120 minutes (Fig 4 legend)
Outline: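 Pooled human liver microsomes came from livers unsuitable for transplantation. They were preincubated 2 min in 100 mM potassium phosphate (pH 7.4), 5 mM MgCl2 ± 1.0 mM NADPH at 37°C. Reactions were started with test compound (10 µM) at 0.2–1 mg/ml protein and ran 120 min. NADPH-free incubations served as controls. Reactions were quenched with ice-cold methanol (2:1), and remaining drug was quantified by LC/MS/MS.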

[12] = Light sensitivity during assay development; assay type: physicochemical; details: second peak prevented by aluminum foil or amber vials
[13] = system: NCI anti-cancer cell line screen; details: read-out: Mean GI50; cited from earlier work
[14] = system: HCT-116 human colon tumor xenograft; details: cited from earlier work
MiPaPc xenografts = details: 10 and 20 mg/kg i.p., ref Manuscripts in preparation 2013; cited from earlier work
[15] = system: osteoblastic differentiation and mineralization; details: in vitro, associated with Smad signaling; cited from earlier work
[16] = 10 mg/kg, intraperitoneal, male CD2F1 mice
[17] = 10 mg/kg, oral, male CD2F1 mice
[18] = male, CD2F1, mouse, plasma, ip, 10 mg/kg
[19] = male, CD2F1, mouse, plasma, iv, 10 mg/kg
[20] = male, CD2F1, mouse, plasma, po, 10 mg/kg

SMILES: O=C1C(=Cc2ccccn2)CNCC1=Cc1ccccn1 [EF31, 3,5-Bis(2-pyridinylmethylidene)-4piperidone]
Fold more potent blocker of NF-kB pathway activity than EF24 (NF-kB pathway): 7 fold
Fold more potent blocker of NF-kB pathway activity than curcumin (NF-kB pathway): > 10 fold
Fold more effective inhibition of IKKβ vs. EF24 (IKKβ): ~ 65 fold
Average AUC(0-∞) ([1]; 15 mg/kg i.p.): 3386 h x ng mL^−1
Average AUC(0-∞) ([1]; 25 mg/kg i.p.): 7769 h x ng mL^−1
Effect on xenograft tumors ([2]; 15 and 25 mg/kg i.p.): dose-response
Effect on osteoclastogenesis as compared with curcumin (osteoclastogenesis): suppressive effect

Stability in plasma ([3]; 24-hour period): stable
half-life at 31.25 nM ([3]; 4°): 84 h
half-life at 31.25 nM ([3]; 37°): 79 h
half-life at 1000 nM ([3]; 4°): 100 h
half-life at 1000 nM ([3]; 37°): 58 h
Half-life in plasma ([4]; 31.25 nM): Stable
Half-life in plasma ([4]; 1000 nM): Stable
half-life ([4]; mouse, plasma): 11 h
half-life at 31.25 nM ([4]; mouse, plasma): 12 h
half-life at 1000 nM ([4]; mouse, plasma): 10 h
Half-life in plasma ([5]; rat plasma, 31.25 nM): Stable
Half-life in plasma ([5]; rat plasma, 1000 nM): Stable
Stability in plasma ([5]; rat plasma, 24-hour period): stable
half-life at 31.25 nM ([5]; rat, plasma): 50 h
half-life at 1000 nM ([5]; rat, plasma): 66 h
Half-life in plasma ([6]; 31.25 nM): Stable
Half-life in plasma ([6]; 1000 nM): Stable
half-life ([6]; dog, plasma): 35 h
half-life at 31.25 nM ([6]; dog, plasma): 36 h
half-life at 1000 nM ([6]; dog, plasma): 33 h
Stability in whole blood [7]: Multi-exponential loss
Percent bound (human serum albumin): 95-100%
Percent bound [8]: < 20%
Time of secondary peak concentration ([9]; 10 mg/kg, i.p., male CD2F1 mice, plasma): 360 min
Peak plasma concentration ([9]; 10 mg/kg, i.v., male CD2F1 mice): 2.5 µM
Bioavailability ([9]; 10 mg/kg, intraperitoneal): 34.7%
t1/2z [9, 16]: 3.65 h
t1/2α [9, 16]: 8.9 min
Cmax ([9]; 10 mg/kg, intraperitoneal, male CD2F1 mice, plasma): 833 nM
t1/2α ([9]; 10 mg/kg, intravenous, male CD2F1 mice): 0.4 min
Bioavailability ([9]; 10 mg/kg, oral): 60.1%
t1/2z [9, 17]: 2.95 h
t1/2α [9, 17]: 3.3 min
Cmax ([9]; 10 mg/kg, oral, male CD2F1 mice, plasma): 882 nM
AUC [9, 18]: 0.346 µM·h
Tmax [9, 18]: 3 min
half-life ([9]; male, CD2F1, mouse, plasma, ip, 10 mg/kg, t1/2z, intraperitoneal, male CD2F1 mice): ~3.33 h
AUC [9, 19]: 0.996 µM·h
Tmax [9, 19]: 2.7 min
Vd [9, 19]: 4.85 L/kg
clearance [9, 19]: 482 mL/min/kg
Cmax ([9]; male, CD2F1, mouse, plasma, iv, 10 mg/kg, Cmax, male CD2F1 mice): 2490 nM
half-life ([9]; male, CD2F1, mouse, plasma, iv, 10 mg/kg, t1/2z (terminal elimination half-life), male CD2F1 mice): 1.23 h
half-life ([9]; male, CD2F1, mouse, plasma, iv, 10 mg/kg, t1/2β, male CD2F1 mice): 0.09 h
AUC [9, 20]: 0.599 µM·h
Tmax [9, 20]: 3 min
half-life ([9]; male, CD2F1, mouse, plasma, po, 10 mg/kg, t1/2z, male CD2F1 mice): ~3.33 h
EF-24 in 24-hour pooled urine ([9]; mice administered 25 mg/kg or 32 mg/kg intravenously): not detected
EF-24 consumed by NADPH-dependent metabolism ([10]; liver microsomes from 3MC-pretreated mice): 54%
EF-24 consumed by NADPH-dependent metabolism ([10]; liver microsomes from PB-pretreated mice): 41%
EF-24 consumed by NADPH-dependent metabolism ([10]; liver microsomes from untreated mice): 40%
EF-24 consumed by NADPH-dependent metabolism [11]: > 70%
Stability to light [12]: light sensitivity
SMILES: CC(=O)O.O=C1C(=Cc2ccccc2F)CNCC1=Cc1ccccc1F [EF-24, 3,5-bis[(2-fluorophenyl)methylene]-4-piperidinone acetate]
GI50 [13]: 700 nM
Tumor growth in vivo ([14]; dose of 200 μg/kg): inhibited tumor growth
Growth of HCT-116 human colon tumor xenograft ([14]; mice, little apparent toxicity, no reference given): potent growth inhibition

SMILES: CN1C/C(=C\c2ccccn2)C(=O)/C(=C/c2ccccn2)C1 [UBS-109]
Effect on xenografts ([2]; 50, 100 and 150 mg/kg p.o., ref Manuscripts in preparation 2013): dose response
Effect on xenografts (MiPaPc xenografts): dose response
Effect on osteoclastogenesis as compared with curcumin (osteoclastogenesis): suppressive effect
Effect on osteoblastic differentiation and mineralization [15]: unique stimulatory effect
